Experimental data from article PMC11406440 (Food and chemical toxicology : an international journal …, 2024).

What was measured:
[1] = PFHxS concentration in serum and urine after dermal exposure; format: in vivo, B6C3F1 mice; settings: 28 days; for Urine PFHxS concentration: 5 pooled samples; for PFHxS serum concentration: 24 h after last exposure
Outline: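 Mice received 25 μl/ear of acetone or 1.25, 2.5, 5% w/v test compound on both ears daily for 28 days. About 24 h after the last exposure, serum was taken by cardiac puncture (5 mice/group) and urine was pooled per group. Analysis was solid-phase extraction with LC/MS/MS (BEH C18, EPA method 537), linear isomer only. Serum was compared with vehicle by one-way ANOVA.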

B6C3F1 mice [2] = experiment: Organ and body weights after 28-day dermal exposure; format: in vivo; settings: 28 days
Outline: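 Female B6C3F1 mice (5/group) were treated topically on both ears (25 μl/ear) with acetone or 1.25, 2.5, 5% w/v test compound once daily for 28 days. They were weighed at necropsy about 24 h after the last dose. Liver, spleen, kidneys and thymus were cleaned of connective tissue and weighed. Organ weights were reported relative to body weight and uncorrected; dose trend was tested.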

B6C3F1 mice [3] = experiment: Serum chemistries after 28-day dermal exposure; format: in vivo; settings: 28 days
Outline: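 After 28 daily ear applications (25 μl/ear; acetone or 1.25, 2.5, 5% w/v), blood was taken by cardiac puncture about 24 h post-dose. Serum was separated by centrifugation and frozen at −20 °C, then run on a Catalyst DX chemistry analyzer for ALKP, BUN, glucose, cholesterol and ALT. There were 4–5 mice/group, with one-way ANOVA and Dunnett's post-test versus vehicle.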

ear = experiment: Skin; format: in vivo, B6C3F1 mice; settings: 28 days
Outline: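 Mice were dosed daily on both ears (25 μl/ear; acetone vehicle or 1.25, 2.5, 5% w/v) for 28 days. Half an ear pinna or the caudate liver lobe was homogenized in Buffer RLT, and total RNA was column-isolated with DNase treatment. TaqMan qPCR gave relative fold change (2−ΔΔCT) versus vehicle controls, normalized to β-actin. Liver used 4–5 mice/group, one-way ANOVA/Dunnett or Kruskal-Wallis/Dunn.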

dLN cells = experiment: Draining lymph node; format: in vivo, B6C3F1 mice; settings: 28 days
Outline: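 Female B6C3F1 mice (5/group) received 25 μl/ear of acetone vehicle or 1.25, 2.5 or 5% w/v test compound on the dorsal surface of each ear, once daily for 28 days. They were euthanized about 24 h later. Single-cell suspensions were made from both auricular dLNs, half a spleen or one ear pinna. Cells were Fc-blocked (anti-CD16/32), stained with surface antibody cocktails and acquired on an LSR II, with FMO gating controls.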

spleen = experiment: Spleen gene expression; format: in vivo, B6C3F1 mice; settings: PFHxS dermal, 28 days
Outline: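 Spleens came from female B6C3F1 mice given acetone vehicle or test compound (1.25–5% w/v, 25 μl/ear, both ears) daily for 28 days and necropsied about 24 h after the last dose. Gene expression was measured by qPCR and expressed as mean fold change relative to vehicle, with 5 mice/group. Significance used one-way ANOVA with Dunnett's or Kruskal-Wallis with Dunn's post-test.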

NK cell function = experiment: NK assay; format: in vivo, mice; settings: any effector to target ratios
[4] = 28 days of 20 mg/kg/d oral gavage, female mice; ref Narizzano et al., 2021; cited from earlier work
mice = settings: 7 days of 10 mg/kg oral exposure; ref Das et al., 2017; cited from earlier work
Deer mice = settings: oral gavage for 28-days, 7 and 14 mg/kg/d; ref Narizzano et al., 2023; cited from earlier work

Compound: O=S(=O)(O)C(F)(F)C(F)(F)C(F)(F)C(F)(F)C(F)(F)C(F)(F)F [PFHxS, Perfluorohexane sulfonic acid]
- Urine PFHxS concentration ([1]; 1.25% PFHxS dermal): 43 µg/mL
- PFHxS serum concentration ([1]; 1.25% PFHxS dermal): 440 µg/mL
- Urine PFHxS concentration ([1]; 2.5% PFHxS dermal): 120 µg/mL
- PFHxS serum concentration ([1]; 2.5% PFHxS dermal): 608 µg/mL
- Urine PFHxS concentration ([1]; 5% PFHxS dermal): 130 µg/mL
- PFHxS serum concentration ([1]; 5% PFHxS dermal): 656 µg/mL
- Liver weight (% of body weight) increase vs. vehicle-treated mice (B6C3F1 mice [2]; 1.25% PFHxS dermal): 162%
- Spleen weight (% of body) decrease (B6C3F1 mice [2]; 1.25% PFHxS dermal): 25%
- Mass of kidneys not corrected for body weight (B6C3F1 mice [2]; 1.25, 2.5, 5% PFHxS dermal): significant decreases
- Mass of liver not corrected for body weight (B6C3F1 mice [2]; 1.25, 2.5, 5% PFHxS dermal): significant increases
- Mass of spleen not corrected for body weight (B6C3F1 mice [2]; 1.25, 2.5, 5% PFHxS dermal): significant decreases
- Mass of thymus not corrected for body weight (B6C3F1 mice [2]; 1.25, 2.5, 5% PFHxS dermal): significant decreases
- Kidney weight (as % of body weight) (B6C3F1 mice [2]; 1.25-5% PFHxS dermal): No change
- Liver weight (% of body weight) increase vs. vehicle-treated mice (B6C3F1 mice [2]; 2.5% PFHxS dermal): 172%
- Spleen weight (% of body) decrease (B6C3F1 mice [2]; 2.5% PFHxS dermal): 37%
- Thymus weight (% of body) decrease (B6C3F1 mice [2]; 2.5% PFHxS dermal): 44%
- Body weight decrease (B6C3F1 mice [2]; 5% PFHxS dermal): 14%
- Liver weight (% of body weight) increase vs. vehicle-treated mice (B6C3F1 mice [2]; 5% PFHxS dermal): 205%
- Spleen weight (% of body) decrease (B6C3F1 mice [2]; 5% PFHxS dermal): 38%
- Thymus weight (% of body) decrease (B6C3F1 mice [2]; 5% PFHxS dermal): 47%
- Serum ALT fold increase (B6C3F1 mice [3]; 1.25% PFHxS dermal): 3.66 fold
- Serum ALKP fold increase (B6C3F1 mice [3]; 2.5% PFHxS dermal): 2.11 fold
- Serum ALT fold increase (B6C3F1 mice [3]; 2.5% PFHxS dermal): 2.9 fold
- Serum BUN change (B6C3F1 mice [3]; 2.5 and 5% PFHxS dermal): decreased
- Serum cholesterol change (B6C3F1 mice [3]; 2.5 and 5% PFHxS dermal): decreased
- Serum ALKP fold increase (B6C3F1 mice [3]; 5% PFHxS dermal): 2.61 fold
- Serum ALKP increase (B6C3F1 mice [3]; 5% PFHxS dermal): 161%
- Serum ALT fold increase (B6C3F1 mice [3]; 5% PFHxS dermal): 4.6 fold
- Serum ALT increase (B6C3F1 mice [3]; 5% PFHxS dermal): 360%
- Serum cholesterol decrease (B6C3F1 mice [3]; 5% PFHxS dermal): 43%
- Serum glucose decrease (B6C3F1 mice [3]; 5% PFHxS dermal): 58%
- Serum urea nitrogen (BUN) decrease (B6C3F1 mice [3]; 5% PFHxS dermal): 34%
- Serum glucose change (B6C3F1 mice [3]; all three PFHxS concentrations (1.25, 2.5, 5%)): decreased
- Skin Serpine1 gene expression, fold increase (ear; 1.25% PFHxS): 3 fold
- Skin Il-1β gene expression (ear; 1.25-5% PFHxS): no significant changes
- Skin Pparα gene expression (ear; 1.25-5% PFHxS): no change
- Skin barrier gene Flg2 expression (ear; 1.25-5% PFHxS): No changes
- Skin barrier gene Itgbl1 expression (ear; 1.25-5% PFHxS): No changes
- Skin barrier gene Krt10 expression (ear; 1.25-5% PFHxS): No changes
- Skin barrier gene Krt14 expression (ear; 1.25-5% PFHxS): No changes
- Skin Serpine1 gene expression, fold increase (ear; 2.5% PFHxS): 4 fold
- Skin barrier gene Lor expression (ear; 2.5%, 5% PFHxS): Increases
- Skin Cxcl1 gene expression, fold increase (ear; 5% PFHxS): 5 fold
- Skin Il-6 gene expression, fold increase (ear; 5% PFHxS): 2 fold
- Skin Pparγ gene expression (ear; 5% PFHxS): decrease
- Skin Pparδ gene expression (ear; 5% PFHxS): increase
- Skin S100a8 gene expression, fold increase (ear; 5% PFHxS): 9 fold
- Skin Serpine1 gene expression, fold increase (ear; 5% PFHxS): 4 fold
- Skin Tslp gene expression, fold increase (ear; 5% PFHxS): 33 fold
- Skin barrier gene Flg expression (ear; 5% PFHxS): Increases
- dLN CD4+ T cell number (dLN cells; 1.25%, 2.5%, and 5% PFHxS): significant decrease
- dLN CD8+ T cell frequency (dLN cells; 2.5%, 5% PFHxS): increase
- dLN eosinophil frequency and number (dLN cells; 2.5%, 5% PFHxS): increase
- dLN mean fluorescence intensity of CD86 on B cells (dLN cells; 5% PFHxS): increase
- dLN mean fluorescence intensity of MHCII on B cells (dLN cells; 5% PFHxS): increase
- dLN total DC number (dLN cells; 5% PFHxS): increase
- Spleen Abcg1 gene expression (spleen): increased
- Spleen Chac1 gene expression (spleen): increased
- Spleen Crim1 gene expression (spleen): increased
- Spleen Ctse gene expression (spleen): decrease
- Spleen Fbxo38 gene expression (spleen): increased
- Spleen Id1 gene expression (spleen): increased
- Spleen Il-10 gene expression (spleen): increased
- Spleen Tlr5 gene expression (spleen): increased
- Spleen Tlr6 gene expression (spleen): increased
- Spleen Tlr7 gene expression (spleen): increased
- Spleen Tlr8 gene expression (spleen): increased
- NK cell function (NK cell function): No significant decreases
- Serum level [4]: 35000 ng/mL
- Increase in liver weight (mice): ~ 60%
- PFC formation (Deer mice): reduction
